Tests used:
Format in all cases: functional
VCaP [1] = assay: Antiproliferative activity against human VCaP cells assessed as T/C value at 3.2 x 10^-3 uM incubated for 96 hrs by propidium iodide based 2D monolayer assay
Method in brief: (§1)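 VCaP cells in RPMI 1640 with 10% FCS at 37 °C, 5% CO2, seeded 4,000–20,000 cells/well and left 24 h before dosing. Compounds from DMSO stocks were diluted in half-log steps in medium, 10 concentrations 0.0032–100 μM, triplicate wells, max 0.3% DMSO. After 96 h, cells were washed, stained with 7 μg/ml propidium iodide plus 0.1% Triton X-100 for 1–2 h at room temperature, and fluorescence read at ex 530/em 620 nm.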

CWR22R [2] = assay: Antiproliferative activity against human 22Rv1 cells assessed as reduction in cell growth incubated for 96 hrs by propidium iodide based 2D monolayer assay; settings: 22Rv1, 96 h
Method in brief: (§2)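 After 24 h recovery, compound in medium or medium alone (control wells) was added at 10 half-log concentrations from 0.0032 to 100 µM, in triplicate, with at most 0.3% DMSO. After 96 h, wells were PBS-washed, stained with 7 µg/ml PI and 0.1% Triton X-100, and fluorescence read at 530/620 nm. IC50 came from a 4-parameter fit, geometric mean.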

DU-145 [3] = assay: Antiproliferative activity against human DU145 cells assessed as T/C value at 3.2 x 10^-3 uM incubated for 96 hrs by propidium iodide based 2D monolayer assay; method in brief: as §2
VCaP [4] = assay: Antiproliferative activity against human VCaP cells assessed as T/C value at 1 uM incubated for 96 hrs by propidium iodide based 2D monolayer assay
Method in brief: as §2, with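 “Cells were kept in RPMI 1640 with 25 mM HEPES, 10% FCS and gentamicin at 37 °C under 5% CO2, and plated at 4,000-20,000 cells/well. After 24” for “After 24”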

DU-145 [5] = assay: Antiproliferative activity against human DU145 cells assessed as T/C value at 3.2 x 10^-2 uM incubated for 96 hrs by propidium iodide based 2D monolayer assay; method in brief: as §2
LNCaP [6] = assay: Antiproliferative activity against human LNCAP cells assessed as T/C value at 3.2 x 10^1 uM incubated for 96 hrs by propidium iodide based 2D monolayer assay
Method in brief: as §2, with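 “Cells were kept in RPMI 1640 with 25 mM HEPES, 10% FCS and gentamicin at 37 °C under 5% CO2, and plated at 4,000-20,000 cells/well. After 24” for “After 24”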

LNCaP [7] = assay: Antiproliferative activity against human LNCAP cells assessed as T/C value at 1 uM incubated for 96 hrs by propidium iodide based 2D monolayer assay
Method in brief: as §2, with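 “Cells were kept in RPMI 1640 with 25 mM HEPES, 10% FCS and gentamicin at 37 °C under 5% CO2, and plated at 4,000-20,000 cells/well. After 24” for “After 24”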

DU-145 [8] = assay: Antiproliferative activity against human DU145 cells assessed as T/C value at 1 x 10^2 uM incubated for 96 hrs by propidium iodide based 2D monolayer assay
Method in brief: as §2, with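 “Cells were kept in RPMI 1640 with 25 mM HEPES, 10% FCS and gentamicin at 37 °C under 5% CO2, and plated at 4,000-20,000 cells/well. After 24” for “After 24”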

VCaP [9] = assay: Antiproliferative activity against human VCaP cells assessed as T/C value at 1 x 10^-1 uM incubated for 96 hrs by propidium iodide based 2D monolayer assay
Method in brief: as §2, with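 “Cells were kept in RPMI 1640 with 25 mM HEPES, 10% FCS and gentamicin at 37 °C under 5% CO2, and plated at 4,000-20,000 cells/well. After 24” for “After 24”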

LNCaP [10] = assay: Antiproliferative activity against human LNCAP cells assessed as T/C value at 1 x 10^-1 uM incubated for 96 hrs by propidium iodide based 2D monolayer assay
Method in brief: as §2, with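 “Cells were kept in RPMI 1640 with 25 mM HEPES, 10% FCS and gentamicin at 37 °C under 5% CO2, and plated at 4,000-20,000 cells/well. After 24” for “After 24”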

LNCaP [11] = assay: Antiproliferative activity against human LNCAP cells assessed as T/C value at 1 x 10^-2 uM incubated for 96 hrs by propidium iodide based 2D monolayer assay
Method in brief: as §2, with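 “Cells were kept in RPMI 1640 with 25 mM HEPES, 10% FCS and gentamicin at 37 °C under 5% CO2, and plated at 4,000-20,000 cells/well. After 24” for “After 24”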

CWR22R [12] = assay: Antiproliferative activity against human 22Rv1 cells assessed as T/C value at 1 x 10^-1 uM incubated for 96 hrs by propidium iodide based 2D monolayer assay
Method in brief: as §2, with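 “Cells were kept in RPMI 1640 with 25 mM HEPES, 10% FCS and gentamicin at 37 °C under 5% CO2, and plated at 4,000-20,000 cells/well. After 24” for “After 24”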

VCaP [13] = assay: Antiproliferative activity against human VCaP cells assessed as T/C value at 3.2 x 10^1 uM incubated for 96 hrs by propidium iodide based 2D monolayer assay; method in brief: as §1
LNCaP [14] = assay: Antiproliferative activity against human LNCAP cells assessed as T/C value at 3.2 x 10^-3 uM incubated for 96 hrs by propidium iodide based 2D monolayer assay
Method in brief: as §2, with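 “Cells were kept in RPMI 1640 with 25 mM HEPES, 10% FCS and gentamicin at 37 °C under 5% CO2, and plated at 4,000-20,000 cells/well. After 24” for “After 24”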

CWR22R [15] = assay: Antiproliferative activity against human 22Rv1 cells assessed as T/C value at 3.2 x 10^-2 uM incubated for 96 hrs by propidium iodide based 2D monolayer assay
Method in brief: as §2, with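 “Cells were kept in RPMI 1640 with 25 mM HEPES, 10% FCS and gentamicin at 37 °C under 5% CO2, and plated at 4,000-20,000 cells/well. After 24” for “After 24”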

LNCaP [16] = assay: Antiproliferative activity against human LNCAP cells assessed as T/C value at 3.2 uM incubated for 96 hrs by propidium iodide based 2D monolayer assay
Method in brief: as §2, with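 “Cells were kept in RPMI 1640 with 25 mM HEPES, 10% FCS and gentamicin at 37 °C under 5% CO2, and plated at 4,000-20,000 cells/well. After 24” for “After 24”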

DU-145 [17] = assay: Antiproliferative activity against human DU145 cells assessed as T/C value at 3.2 x 10^1 uM incubated for 96 hrs by propidium iodide based 2D monolayer assay
Method in brief: as §2, with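 “Cells were kept in RPMI 1640 with 25 mM HEPES, 10% FCS and gentamicin at 37 °C under 5% CO2, and plated at 4,000-20,000 cells/well. After 24” for “After 24”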

LNCaP [18] = assay: Antiproliferative activity against human LNCAP cells assessed as T/C value at 3.2 x 10^-2 uM incubated for 96 hrs by propidium iodide based 2D monolayer assay
Method in brief: as §2, with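 “Cells were kept in RPMI 1640 with 25 mM HEPES, 10% FCS and gentamicin at 37 °C under 5% CO2, and plated at 4,000-20,000 cells/well. After 24” for “After 24”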

LNCaP [19] = assay: Antiproliferative activity against human LNCAP cells assessed as T/C value at 1 x 10^2 uM incubated for 96 hrs by propidium iodide based 2D monolayer assay
Method in brief: as §2, with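 “Cells were kept in RPMI 1640 with 25 mM HEPES, 10% FCS and gentamicin at 37 °C under 5% CO2, and plated at 4,000-20,000 cells/well. After 24” for “After 24”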

DU-145 [20] = assay: Antiproliferative activity against human DU145 cells assessed as reduction in cell growth incubated for 96 hrs by propidium iodide based 2D monolayer assay; settings: DU-145, 96 h; method in brief: as §2
LNCaP [21] = assay: Antiproliferative activity against human LNCAP cells assessed as reduction in cell growth incubated for 96 hrs by propidium iodide based 2D monolayer assay; method in brief: as §2
CWR22R [22] = assay: Antiproliferative activity against human 22Rv1 cells assessed as T/C value at 1 x 10^2 uM incubated for 96 hrs by propidium iodide based 2D monolayer assay
Method in brief: as §2, with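 “Cells were kept in RPMI 1640 with 25 mM HEPES, 10% FCS and gentamicin at 37 °C under 5% CO2, and plated at 4,000-20,000 cells/well. After 24” for “After 24”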

CWR22R [23] = assay: Antiproliferative activity against human 22Rv1 cells assessed as T/C value at 3.2 x 10^-1 uM incubated for 96 hrs by propidium iodide based 2D monolayer assay
Method in brief: as §2, with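 “Cells were kept in RPMI 1640 with 25 mM HEPES, 10% FCS and gentamicin at 37 °C under 5% CO2, and plated at 4,000-20,000 cells/well. After 24” for “After 24”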

DU-145 [24] = assay: Antiproliferative activity against human DU145 cells assessed as T/C value at 1 uM incubated for 96 hrs by propidium iodide based 2D monolayer assay; method in brief: as §2
DU-145 [25] = assay: Antiproliferative activity against human DU145 cells assessed as T/C value at 1 x 10^1 uM incubated for 96 hrs by propidium iodide based 2D monolayer assay; method in brief: as §2
VCaP [26] = assay: Antiproliferative activity against human VCaP cells assessed as T/C value at 1 x 10^2 uM incubated for 96 hrs by propidium iodide based 2D monolayer assay
Method in brief: as §2, with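 “Cells were kept in RPMI 1640 with 25 mM HEPES, 10% FCS and gentamicin at 37 °C under 5% CO2, and plated at 4,000-20,000 cells/well. After 24” for “After 24”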

VCaP [27] = assay: Antiproliferative activity against human VCaP cells assessed as T/C value at 1 x 10^-2 uM incubated for 96 hrs by propidium iodide based 2D monolayer assay
Method in brief: as §2, with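 “Cells were kept in RPMI 1640 with 25 mM HEPES, 10% FCS and gentamicin at 37 °C under 5% CO2, and plated at 4,000-20,000 cells/well. After 24” for “After 24”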

CWR22R [28] = assay: Antiproliferative activity against human 22Rv1 cells assessed as T/C value at 1 uM incubated for 96 hrs by propidium iodide based 2D monolayer assay
Method in brief: as §2, with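 “Cells were kept in RPMI 1640 with 25 mM HEPES, 10% FCS and gentamicin at 37 °C under 5% CO2, and plated at 4,000-20,000 cells/well. After 24” for “After 24”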

VCaP [29] = assay: Antiproliferative activity against human VCaP cells assessed as T/C value at 1 x 10^1 uM incubated for 96 hrs by propidium iodide based 2D monolayer assay
Method in brief: as §2, with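 “Cells were kept in RPMI 1640 with 25 mM HEPES, 10% FCS and gentamicin at 37 °C under 5% CO2, and plated at 4,000-20,000 cells/well. After 24” for “After 24”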

VCaP [30] = assay: Antiproliferative activity against human VCaP cells assessed as T/C value at 3.2 uM incubated for 96 hrs by propidium iodide based 2D monolayer assay
Method in brief: as §2, with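 “Cells were kept in RPMI 1640 with 25 mM HEPES, 10% FCS and gentamicin at 37 °C under 5% CO2, and plated at 4,000-20,000 cells/well. After 24” for “After 24”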

DU-145 [31] = assay: Antiproliferative activity against human DU145 cells assessed as T/C value at 3.2 uM incubated for 96 hrs by propidium iodide based 2D monolayer assay
Method in brief: as §2, with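 “Cells were kept in RPMI 1640 with 25 mM HEPES, 10% FCS and gentamicin at 37 °C under 5% CO2, and plated at 4,000-20,000 cells/well. After 24” for “After 24”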

VCaP [32] = assay: Antiproliferative activity against human VCaP cells assessed as reduction in cell growth incubated for 96 hrs by propidium iodide based 2D monolayer assay; method in brief: as §1

CC(O)(COc1cccc(S(F)(F)(F)(F)F)c1)C(=O)Nc1ccc([N+](=O)[O-])c(C(F)(F)F)c1 (racemic)
T/C (VCaP [1]): 103 - 109%
IC50 (CWR22R [2]): 5.4 µM
IC70 (CWR22R [2]): 5.77 to 6.98 µM
T/C (DU-145 [3]): 111 - 116%
T/C (VCaP [4]): 94 - 108%
T/C (DU-145 [5]): 116 - 124%
T/C (LNCaP [6]): -1%
T/C (LNCaP [7]): 84 - 93%
T/C (DU-145 [8]): 1%
T/C (VCaP [9]): 94 - 115%
T/C (LNCaP [10]): 87 - 113%
T/C (LNCaP [11]): 94 - 104%
T/C (CWR22R [12]): 106 - 110%
T/C (VCaP [13]): 2 - 4%
T/C (LNCaP [14]): 92 - 98%
T/C (CWR22R [15]): 108 - 110%
T/C (LNCaP [16]): 54 - 71%
T/C (DU-145 [17]): 1%
T/C (LNCaP [18]): 92 - 95%
T/C (LNCaP [19]): 1 - 2%
IC50 (DU-145 [20]): 7.4 µM
IC70 (DU-145 [20]): 7.24 to 8.54 µM
IC50 (LNCaP [21]): 3.3 µM
IC70 (LNCaP [21]): 4.37 to 5.15 µM
T/C (CWR22R [22]): 2 - 3%
T/C (CWR22R [23]): 107 - 111%
T/C (DU-145 [24]): 122 - 125%
T/C (DU-145 [25]): 9 - 16%
T/C (VCaP [26]): 5 - 11%
T/C (VCaP [27]): 97 - 108%
T/C (CWR22R [28]): 101 - 109%
T/C (VCaP [29]): 22%
T/C (VCaP [30]): 81 - 87%
T/C (DU-145 [31]): 116%
IC50 (VCaP [32]): 5.3 µM
IC70 (VCaP [32]): 7.82 to 8.69 µM
